Data published in ChEMBL document CHEMBL1138201, “Development and characterization of biphenylsulfonamides as novel inhibitors of bone resorption” (J Med Chem, 2006).
Active and inactive are the calls of the source. The rule behind the calls is not given here.

Key:
J774 = experiment: Inhibition of mouse J774 cell survival by alamar blue viability assay; format: functional, cell-based
Method in brief: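 J774 cells were seeded at 10⁴ per well in […] with 10% FCS and penicillin/streptomycin and grown overnight. Compounds were then added for 48 h. Alamar Blue was added for a further 3 h and viability was read as fluorescence (ex 530, em 590 nm). There were at least three independent experiments, n = 5 each, and IC₅₀ was fitted.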

Osteoblast = experiment: Effect on apoptosis of osteoblast; format: functional, cell-based; conditions: Homo sapiens
Macrophage = experiment: Apoptosis of macrophage at 5 to 20 uM; format: functional, cell-based; conditions: Homo sapiens
Homo sapiens [1] = species on record: Homo sapiens; experiment: Inhibition of TNF-alpha-activated NF-kappaB
Hepatocyte = experiment: Effect on apoptosis of hepatocyte; format: functional, cell-based; conditions: Homo sapiens
Osteoclast [2] = experiment: Apoptosis of osteoclast at 5 to 20 uM; format: functional, cell-based; conditions: Homo sapiens
Osteoclast [3] = experiment: Inhibition of mouse osteoclast survival; format: functional, cell-based
Method in brief: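 Mouse bone marrow from femora and tibiae was grown 3 days with 100 ng/mL M-CSF. Adherent cells were seeded on dentine slices (4 × 10⁴ cells/mL) with 100 ng/mL RANKL and 25 ng/mL M-CSF for 7 days. Compounds were present for 72 h from day 4. TRAcP-positive cells with ≥3 nuclei were counted as % of vehicle. Three experiments, n = 5 each.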

Homo sapiens [4] = species on record: Homo sapiens; experiment: Inhibition of RANKL-activated NF-kappaB
Mus musculus = experiment: Inhibition of ovariectomy-induced bone loss in C57/BL6 mouse at 5 mg/kg/day, ip; format: functional, organism-based
Method in brief: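 Nine-week-old female C57/BL6 mice were ovariectomized or sham-operated. Starting 2 days after surgery, they received 5 (mg/kg)/day intraperitoneally in corn oil for 21 days; controls received oil alone. The study ended on day 23. Bone at the right tibial metaphysis was measured by µCT at 5 µm resolution over 200 slices distal to the growth plate. Results are % change from sham, ±SEM, n = 6.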

| Structure (SMILES) | IC50 (J774) [µM] | further results |
| --- | --- | --- |
| O=S(=O)(NCCCCO)c1ccc(-c2ccc(F)cc2)cc1 | 8 | – |
| O=C(OCCCCO)c1ccc(-c2ccccc2)cc1 | – | IC50 (Osteoblast): > 100 µM; Activity (Macrophage): Active; Activity (Homo sapiens [1]): Active; IC50 (Hepatocyte): > 200 µM; Activity (Osteoclast [2]): Active; IC50 (Osteoclast [3]): 9 µM; Activity (Homo sapiens [4]): Active |
| O=[N+]([O-])c1cccc(-c2ccc(S(=O)(=O)NCCCCO)cc2)c1 | 33 | – |
| O=S(=O)(NCCCCCO)c1ccc(-c2ccc(C(F)(F)F)cc2C(F)(F)F)cc1 | 2 | – |
| COc1cc(S(=O)(=O)NCCCCCO)ccc1-c1ccc(F)cc1F | 33 | – |
| O=S(=O)(NCCCCO)c1ccc(-c2ccc(C(F)(F)F)cc2)cc1F | 5 | – |
| COc1ccccc1-c1ccc(S(=O)(=O)NCCCCCO)cc1 | 31 | – |
| O=S(=O)(NCCCCO)c1ccc(-c2ccc(OC(F)(F)F)cc2)cc1 | 8 | – |
| Cc1ccc(-c2ccc(S(=O)(=O)NCCCCCO)cc2)cc1 | 13 | – |
| Cc1cccc(-c2ccc(S(=O)(=O)NCCCCO)cc2)c1 | 28 | – |
| O=S(=O)(NCCCCCCO)c1ccc(-c2ccccc2)cc1 | 13 | – |
| O=S(=O)(NCCCCO)c1ccc(-c2ccccc2)cc1C(F)(F)F | 4.5 | – |
| Cc1cc(S(=O)(=O)NCCCCO)ccc1-c1ccc(F)cc1F | 0.8 | Activity (Mus musculus): Active; Activity (Homo sapiens [1]): Active; IC50 (Osteoclast [3]): 0.15 µM; Activity (Homo sapiens [4]): Active |
| O=S(=O)(NCCCCO)c1ccc(-c2ccccc2)cc1 | 18 | Activity (Homo sapiens [1]): Active; IC50 (Osteoclast [3]): 8 µM; Activity (Homo sapiens [4]): Active |
| O=S(=O)(NCCCCCO)c1ccc(-c2ccc(-c3ccccc3)cc2)cc1 | 33 | – |
| O=S(=O)(NCCCCO)c1ccc(-c2ccc(C(F)(F)F)cc2)c(F)c1 | 5.5 | – |
| O=S(=O)(NCCCCO)c1ccc(-c2ccc(Br)cc2)cc1 | 8 | – |
| O=S(=O)(NCCCO)c1ccc(-c2ccccc2)cc1 | > 50 | – |
| O=S(=O)(NCCCCCO)c1ccc(-c2ccc(Br)cc2)cc1 | 9 | – |
| O=S(=O)(NCCCCCO)c1ccc(-c2ccc(F)c(F)c2)cc1 | 16 | – |

| Structure (SMILES) | IC50 (J774) [µM] | further results |
| --- | --- | --- |
| O=C(O)c1ccc(-c2ccc(S(=O)(=O)NCCCCCO)cc2)cc1 | 33 | – |
| O=S(=O)(NCCCCO)c1ccc(-c2ccccc2C(F)(F)F)cc1 | 6 | – |
| O=S(=O)(NCCCCO)c1ccc(-c2ccccc2I)cc1 | 5.5 | – |
| N#Cc1ccc(-c2ccc(S(=O)(=O)NCCCCCO)cc2)cc1 | 12 | – |
| CSc1ccc(-c2ccc(S(=O)(=O)NCCCCO)cc2)cc1 | 35 | – |
| O=[N+]([O-])c1ccccc1-c1ccc(S(=O)(=O)NCCCCO)cc1 | 2 | – |
| CC(=O)c1ccc(-c2ccc(S(=O)(=O)NCCCCCO)cc2)cc1 | 11 | – |
| O=S(=O)(NCCCCO)c1cccc(-c2ccc(C(F)(F)F)cc2)c1 | > 50 | – |
| O=S(=O)(NCCCCO)c1ccc(-c2ccc(Br)cc2F)cc1 | 3 | – |
| O=S(=O)(NCCCCCO)c1ccc(-c2ccc(O)cc2)cc1 | 21 | – |
| Nc1ccccc1-c1ccc(S(=O)(=O)NCCCCO)cc1 | 24 | – |
| O=S(=O)(NCCCCCO)c1ccc(-c2ccc(Cl)cc2Cl)cc1 | 2.5 | – |
| O=S(=O)(NCCCCO)c1ccccc1-c1ccc(F)cc1 | > 50 | – |
| O=S(=O)(NCCCCO)c1ccc(-c2ccc(F)cc2F)c(C(F)(F)F)c1 | 0.7 | – |
| O=S(=O)(NCCCCCO)c1ccc(-c2ccc(F)cc2F)cc1 | 4.5 | – |
| O=S(=O)(NCCCCCO)c1ccc(-c2ccccc2)cc1 | 18 | – |
| O=S(=O)(NCCCCO)c1ccc(-c2ccc(C(F)(F)F)cc2)cc1 | 5 | – |
| Cc1cc(S(=O)(=O)NCCCCO)ccc1-c1ccc(F)cc1 | 2.5 | – |
| CN(C)c1ccc(-c2ccc(S(=O)(=O)NCCCCCO)cc2)cc1 | 32 | – |
